Residue numbers refer to the chain shown, from its start. Entries after “also recorded” stand apart in the source; their conditions may differ. Like-named read-outs stand apart in the source and are kept apart here.
Tests used:
TG2 [1] = molecular target: T1, TG2 (Homo sapiens, UniProt P21980); conditions: active site-directed irreversible inhibitor; cited from earlier work
T1 sequence (P21980 1-687): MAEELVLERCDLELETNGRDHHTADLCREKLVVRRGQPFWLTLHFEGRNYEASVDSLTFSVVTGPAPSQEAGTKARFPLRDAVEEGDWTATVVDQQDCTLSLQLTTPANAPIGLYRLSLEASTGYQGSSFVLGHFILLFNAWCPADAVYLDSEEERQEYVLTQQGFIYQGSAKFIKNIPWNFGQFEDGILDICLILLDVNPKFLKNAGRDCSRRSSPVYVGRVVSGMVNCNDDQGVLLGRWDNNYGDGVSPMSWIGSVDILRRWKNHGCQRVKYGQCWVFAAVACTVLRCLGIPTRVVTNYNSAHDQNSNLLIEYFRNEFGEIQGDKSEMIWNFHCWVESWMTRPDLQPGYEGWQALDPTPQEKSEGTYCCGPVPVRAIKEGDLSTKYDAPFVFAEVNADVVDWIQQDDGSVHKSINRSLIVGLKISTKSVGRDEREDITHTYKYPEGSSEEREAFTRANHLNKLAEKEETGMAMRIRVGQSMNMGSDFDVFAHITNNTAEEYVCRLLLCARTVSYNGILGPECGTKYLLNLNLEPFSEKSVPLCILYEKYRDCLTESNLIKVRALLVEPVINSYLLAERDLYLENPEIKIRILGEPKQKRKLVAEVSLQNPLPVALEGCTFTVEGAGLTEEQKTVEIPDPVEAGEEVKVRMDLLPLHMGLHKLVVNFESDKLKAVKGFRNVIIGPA

[2] = system: extracellular TG2 in WI-38 fibroblasts; assay: 5-BP incorporation into extracellular matrix proteins of WI-38 fibroblasts; type: cell-based
Summary of the method: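 WI-38 fibroblasts were grown to confluence, then pre-incubated with vehicle (1% DMSO) or test compound for 30 min. Cells were then given 200 μM 5-(biotinamido)pentylamine for 3 h, fixed and stained. Transamidation was scored as 5-BP incorporated into extracellular matrix proteins, imaged at 5 fields sampled across each well.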

human TG2 (V224 variant) = molecular target: T2, human TG2 (V224 variant) (Homo sapiens, UniProt P21980); assay: coupled GDH assay of TG2 deamidation of Cbz-Gln-Gly; type: biochemical; conditions: for mode of inhibition / activation: V224 TG2
T2 sequence (P21980 1-687): T1 sequence (P21980 1-687)

TG2 [3] = molecular target: T1, TG2; assay: microtiter plate transamidation assay; type: biochemical
Summary of the method: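 In a microtiter plate format, TG2 incorporated 5-BP into immobilized N,N-dimethylcasein. The incorporated biotin was quantified with streptavidin. Ca2+ was held at the sub-saturating level of 0.6 mM, and the test compound was assayed with or without the stable GTP analog GMP-PNP.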

TG2 [4] = molecular target: T1, TG2; assay: native PAGE analysis of open versus closed states
[5] = molecular target: T3, R580A mutant of human TG2 (Homo sapiens, UniProt P21980, R580A); assay: deamidation activity of R580A mutant; type: biochemical; conditions: [TG2] = 0.5 μM, [Ca2+] = 3 mM
T3 sequence (P21980 1-687 R580A): T1 sequence (P21980 1-687) with R580A
Summary of the method: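 Deamidation by wild-type and R580A TG2 was measured side by side with test compound and the GTP analog GMP-PNP, at 0.5 μM enzyme and 3 mM Ca2+.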

[6] = molecular target: T4, truncated form of human TG2 (1-466) (Homo sapiens, UniProt P21980); assay: deamidation activity of truncated TG2; type: biochemical; conditions: [TG2] = 0.5 μM; [Ca2+] = 5 mM
T4 sequence (P21980 1-466): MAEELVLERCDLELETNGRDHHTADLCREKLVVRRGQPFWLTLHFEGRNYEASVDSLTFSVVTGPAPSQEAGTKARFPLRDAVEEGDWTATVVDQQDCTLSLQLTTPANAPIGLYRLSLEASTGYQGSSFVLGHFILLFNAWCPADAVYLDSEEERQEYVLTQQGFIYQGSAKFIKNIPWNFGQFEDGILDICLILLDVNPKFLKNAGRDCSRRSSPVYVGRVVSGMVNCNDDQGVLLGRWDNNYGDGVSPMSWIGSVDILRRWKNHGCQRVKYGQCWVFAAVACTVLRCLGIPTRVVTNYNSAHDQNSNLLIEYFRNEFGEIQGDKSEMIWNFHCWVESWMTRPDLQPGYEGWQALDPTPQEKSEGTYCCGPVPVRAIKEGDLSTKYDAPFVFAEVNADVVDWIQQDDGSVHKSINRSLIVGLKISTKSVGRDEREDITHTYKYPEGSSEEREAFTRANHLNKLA
Summary of the method: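 The truncated TG2 (residues 1-466) lacks both C-terminal beta-barrel domains and was expressed and purified. It was tested against wild-type TG2 in the deamidation assay at 0.5 μM enzyme and 5 mM Ca2+. Activity was normalized to each protein's own maximum, since kcat and KM differ between the two proteins.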

[7] = molecular target: T5, TG2 S2A mutant (E396Q/N398S/D400N) (Homo sapiens, UniProt P21980, D400N/E396Q/N398S); assay: deamidation activity of S2A mutant; type: biochemical; conditions: [TG2] = 2.5 μM; [Ca2+] = 5 mM
T5 sequence (P21980 1-687 E396Q/N398S/D400N): T1 sequence (P21980 1-687) with E396Q, N398S, D400N

[8] = molecular target: T6, TG2 S2B mutant (E447Q/E451Q/E452Q/E454Q) (Homo sapiens, UniProt P21980, E447Q/E451Q/E452Q/E454Q); assay: deamidation activity of S2B mutant; type: biochemical; conditions: [TG2] = 2.5 μM; [Ca2+] = 5 mM
T6 sequence (P21980 1-687 E447Q/E451Q/E452Q/E454Q): T1 sequence (P21980 1-687) with E447Q, E451Q, E452Q, E454Q

[9] = molecular target: T3, R580A mutant of human TG2; conditions: cited from earlier work
TG2 [10] = conditions: cited from earlier work

**Q.** For Ac-P(DON)LPF-NH2, which “effect on TG2 conformation” value (TG2 [1]) is on record?
**A.** Its value is “locks TG2 in the open state”.

**Q.** With O=C1Nc2cccc(Cl)c2/C1=C\C(=O)c1ccc(Cl)cc1 [CK-IV-67] as the compound, how does the “extracellular TG2 activity (5-BP incorporation)” value (from here on “extracellular TG2 activity”) ([2]; concentrations not given (data not shown)) read?
**A.** Its value is “higher absolute concentrations of the latter inhibitor were required to see elevated 5-BP incorporation”.

**Q.** With COc1ccccc1C(=O)/C=C1/C(=O)Nc2cccc(Cl)c21 [CK-IV-55] as the compound, how does the “mode of inhibition / activation” value (human TG2 (V224 variant); Lineweaver-Burk analysis) read?
**A.** The value was “non-competitive inhibitor”.

**Q.** What about the “extent of inhibition of wild-type TG2” value (human TG2 (V224 variant); [TG2] = 0.5 μM, [Ca2+] = 5 mM) of the same compound?
**A.** The value was “partial inhibitory character”.

**Q.** What about the “effect on TG2 catalytic activity at sub-saturating Ca2+” value (human TG2 (V224 variant); sub-saturating Ca2+, 0.5-0.7 mM (legend of Figure 4A: 0.5-0.8 mM)) of the same compound?
**A.** The value was “weak but reproducible agonism; also recorded: activated TG2”.

**Q.** What about the “extracellular TG2 activity” value ([2]; 1 μM compound, 200 μM 5-BP, 3 h) of the same compound?
**A.** The value was “activation of extracellular TG2”.

**Q.** And the “extracellular TG2 activity” value ([2]; 10 μM compound, 3 h)?
**A.** Its value is “TG2 activity was suppressed compared to the 1 μM case”.

**Q.** And the “effect on transamidating activity of TG2” value (TG2 [3]; 0.6 mM Ca2+ alone)?
**A.** Its value is “agonism was not observed”.

**Q.** What about the “effect on transamidation activity of TG2” value (TG2 [3]; 0.6 mM Ca2+ and 100 μM GMP-PNP) of the same compound?
**A.** Its value is “markedly enhanced”.

**Q.** What about the “influence on relative distribution of open versus closed states of TG2” value (TG2 [4]) of the same compound?
**A.** The value was “did not have a measurable influence”.

**Q.** What about the “agonistic effect in the presence of GMP-PNP” value ([5]; R580A mutant) of the same compound?
**A.** The value was “evident”.

**Q.** And the “inhibitory potency in R580A mutant versus wild-type” value [5]?
**A.** The value was “unaltered”.

**Q.** What about the “extent of inhibition of TG2 (1-466)” value [6] of the same compound?
**A.** The value was “total antagonist”.

**Q.** What about the “inhibitory effect on S2A mutant compared with wild-type” value [7] of the same compound?
**A.** Its value is “comparable inhibitory effect”.

**Q.** And the “effect on activity of S2B mutant” value [8]?
**A.** The value was “no effect”.

**Q.** With Nc1nc2c(ncn2[C@@H]2O[C@H](COP(=O)(O)OP(=O)(O)NP(=O)(O)O)[C@@H](O)[C@H]2O)c(=O)[nH]1 [GMP-PNP, reference compound] as the compound, how does the “mode of inhibition / activation” value (human TG2 (V224 variant); Lineweaver-Burk analysis) read?
**A.** The value was “competitive inhibitor”.

**Q.** And the “inhibition of R580A mutant” value [9]?
**A.** The value was “attenuated”.

**Q.** With [Ca+2] [Ca^2+, reference compound] as the compound, how does the “mode of inhibition / activation” value (human TG2 (V224 variant); Lineweaver-Burk analysis) read?
**A.** The value was “competitive activator”.

**Q.** What about the “Ka, activation of V224 TG2” value (human TG2 (V224 variant); Lineweaver-Burk analysis, [TG2] = 0.5 μM) of the same compound?
**A.** The value was 0.6 ± 0.3 mM.

**Q.** And the Kd (TG2 [10]; read-out: Kd, high-affinity Ca2+ binding site, one site (S1))?
**A.** Its Kd is about 1 µM.

**Q.** What about the Kd (TG2 [10]; read-out: Kd, lower-affinity Ca2+ binding sites, five sites) of the same compound?
**A.** Its Kd is about 1000 µM.
